Reference: ChEMBL document CHEMBL4308921, “Structure-Activity Relationships of Central Nervous System Penetration by Fatty Acid Amide Hydrolase (FAAH)-Targeted Thyromimetic Prodrugs” (ACS Med Chem Lett, 2019)
Calls of active or inactive are those of the source. No cut-off for these calls is given here.

Assays:
[1] = Drug uptake in C57BL/6 mouse brain at 3.05 umol/kg, ip after 1 hr by LC-MS/MS analysis; assay type: ADME, organism-based; settings: read-out: Drug uptake
[2] = Drug uptake in C57BL/6 mouse serum at 3.05 umol/kg, ip after 1 hr by LC-MS/MS analysis; assay type: ADME, organism-based; settings: read-out: Drug uptake
[3] = Brain to serum permeability coefficient, Kp of the compound in C57BL/6 mouse at 3.05 umol/kg, ip after 1 hr by LC-MS/MS analysis; assay type: ADME, organism-based
[4] = biological target: T1, Fatty-acid amide hydrolase 1 (Homo sapiens, UniProt O00519); assay: Prodrug activation in COS7 cells overexpressing human FAAH assessed as FAAH-mediated sobetirome formation by measuring compound hydrolysis rate at 100 uM by LC-MS/MS analysis; assay type: cell-based
T1 sequence (O00519 whole entry): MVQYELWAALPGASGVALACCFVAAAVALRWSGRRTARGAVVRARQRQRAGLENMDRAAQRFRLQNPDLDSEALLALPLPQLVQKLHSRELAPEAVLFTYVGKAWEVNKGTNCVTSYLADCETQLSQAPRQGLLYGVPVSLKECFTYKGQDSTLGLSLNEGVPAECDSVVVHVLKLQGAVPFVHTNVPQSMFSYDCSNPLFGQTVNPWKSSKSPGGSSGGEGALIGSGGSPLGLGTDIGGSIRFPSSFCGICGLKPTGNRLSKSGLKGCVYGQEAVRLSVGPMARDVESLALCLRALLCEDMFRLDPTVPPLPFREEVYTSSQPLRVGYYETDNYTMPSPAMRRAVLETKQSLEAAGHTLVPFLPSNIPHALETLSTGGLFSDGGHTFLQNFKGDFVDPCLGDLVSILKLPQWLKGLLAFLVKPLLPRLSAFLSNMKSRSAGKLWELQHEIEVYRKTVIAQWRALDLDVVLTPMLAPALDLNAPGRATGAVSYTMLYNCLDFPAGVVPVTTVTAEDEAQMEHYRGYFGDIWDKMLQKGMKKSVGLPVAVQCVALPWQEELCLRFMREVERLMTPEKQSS
How it was run: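 Hydrolysis kinetics were measured in homogenate of COS-7 cells overexpressing human FAAH, with prodrug substrate at 100 µM. Rate is given as nmol mg-1 min-1, mean ± SEM, n = 3.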

[5] = Clearance in C57BL/6 mouse at 9.15 umol/kg, iv by LC-MS/MS analysis; assay type: ADME, organism-based; settings: in vivo
[6] = Tmax in C57BL/6 mouse brain assessed as sobetirome level at 9.15 umol/kg, iv by LC-MS/MS analysis; assay type: ADME, organism-based; settings: in vivo
[7] = Prodrug activation in C57BL/6 mouse serum assessed as FAAH-mediated sobetirome formation at 3.05 umol/kg, ip after 1 hr by LC-MS/MS analysis; assay type: organism-based; settings: in vivo
[8] = Oral bioavailability in C57BL/6 mouse at 9.15 umol/kg administered via gavage by LC-MS/MS analysis; assay type: ADME, organism-based; settings: in vivo
[9] = Terminal half life in C57BL/6 mouse at 9.15 umol/kg, iv by LC-MS/MS analysis; assay type: ADME, organism-based; settings: in vivo, read-out: beta t1/2 (converted)
[10] = biological target: T2, Thyroid hormone receptor beta (Homo sapiens) (UniProt P10828); assay: Agonist activity at human TRbeta treated at 1 hr post FAAH inhibitor PF-3845 treatment and measured after 24 hrs by cell based luciferase reporter gene assay
T2 sequence (whole entry): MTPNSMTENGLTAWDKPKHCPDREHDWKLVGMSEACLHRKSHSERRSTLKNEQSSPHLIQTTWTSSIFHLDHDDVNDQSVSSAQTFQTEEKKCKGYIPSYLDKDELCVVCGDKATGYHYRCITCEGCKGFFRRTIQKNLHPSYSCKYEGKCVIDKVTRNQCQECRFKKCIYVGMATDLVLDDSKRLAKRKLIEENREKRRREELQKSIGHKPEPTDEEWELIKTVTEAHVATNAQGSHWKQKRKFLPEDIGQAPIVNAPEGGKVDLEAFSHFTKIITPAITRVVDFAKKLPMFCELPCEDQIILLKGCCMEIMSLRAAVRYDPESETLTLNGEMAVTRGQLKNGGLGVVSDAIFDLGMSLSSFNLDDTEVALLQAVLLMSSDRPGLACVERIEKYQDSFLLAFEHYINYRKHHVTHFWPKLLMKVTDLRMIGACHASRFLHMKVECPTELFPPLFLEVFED
How it was run: (§1)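 A plate-based luciferase reporter assay measured TRα or TRβ activation as dose-response curves, run in the presence of the FAAH inhibitor PF-3845. Data are mean ± SEM, n = 3.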

[11] = Brain to serum permeability coefficient, Kp of the compound in C57BL/6 mouse assessed as sobetirome level at 9.15 umol/kg, po via gavage measured up to 24 hrs by LC-MS/MS analysis; assay type: ADME, organism-based
[12] = biological target: T3, Thyroid hormone receptor alpha (Homo sapiens) (UniProt P10827); assay: Agonist activity at human TRalpha treated at 1 hr post FAAH inhibitor PF-3845 treatment and measured after 24 hrs by cell based luciferase reporter gene assay; how it was run: as §1
T3 sequence (whole entry): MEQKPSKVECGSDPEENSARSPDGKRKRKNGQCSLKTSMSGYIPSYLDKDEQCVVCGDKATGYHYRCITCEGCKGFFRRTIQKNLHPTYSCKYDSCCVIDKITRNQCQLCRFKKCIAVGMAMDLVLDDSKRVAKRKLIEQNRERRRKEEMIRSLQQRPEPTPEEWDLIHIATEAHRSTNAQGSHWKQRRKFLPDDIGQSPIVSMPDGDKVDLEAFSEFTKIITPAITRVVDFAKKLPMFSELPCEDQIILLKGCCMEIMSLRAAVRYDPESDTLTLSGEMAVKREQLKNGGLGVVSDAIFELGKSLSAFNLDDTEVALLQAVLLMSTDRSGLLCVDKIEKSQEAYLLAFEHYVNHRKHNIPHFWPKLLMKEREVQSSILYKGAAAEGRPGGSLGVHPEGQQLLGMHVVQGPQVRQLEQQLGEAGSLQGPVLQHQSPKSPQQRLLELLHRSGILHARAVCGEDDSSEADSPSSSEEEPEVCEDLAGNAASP

[13] = Brain to serum permeability coefficient, Kp of the compound in C57BL/6 mouse assessed as sobetirome level at 3.05 umol/kg, ip after 1 hr by LC-MS/MS analysis; assay type: ADME, organism-based
[14] = AUC (0 to 24 hrs) in C57BL/6 mouse brain assessed as sobetirome level at 9.15 umol/kg, iv by LC-MS/MS analysis; assay type: ADME, organism-based; design: dose 9.15 umol/kg, time < 24 hr, route intravenous; settings: in vivo
[15] = AUC (0 to 24 hrs) in C57BL/6 mouse brain assessed as sobetirome level at 9.15 umol/kg, po via gavage by LC-MS/MS analysis; assay type: ADME, organism-based; design: dose 9.15 umol/kg, time < 24 hr, route oral; settings: in vivo
[16] = Tmax in C57BL/6 mouse serum assessed as sobetirome level at 9.15 umol/kg, iv by LC-MS/MS analysis; assay type: ADME, organism-based; settings: in vivo
[17] = Brain to serum permeability coefficient, Kp of the compound in C57BL/6 mouse assessed as sobetirome level at 9.15 umol/kg, iv measured up to 24 hrs by LC-MS/MS analysis; assay type: ADME, organism-based
[18] = Prodrug activation in C57BL/6 mouse brain assessed as FAAH-mediated sobetirome formation at 3.05 umol/kg, ip after 1 hr by LC-MS/MS analysis; assay type: organism-based; settings: in vivo

Drug metabolism [4] | Drug uptake [7] | Kp [13] | Drug uptake [18] | Compound | other results
– | – | – | – | Cc1cc(OCC(=O)O)cc(C)c1Cc1ccc(O)c(C(C)C)c1 [SOBETIROME] | concentration at 1 h [1]: 3.6 ng/g; concentration at 1 h [2]: 319 ng/g; Kp at 1 h [3]: 0.03
3.2 nmol/mg/min | 17.2 ng/g | 3.17 | 53.1 ng/g | CNC(=O)COc1cc(C)c(Cc2ccc(O)c(C(C)C)c2)c(C)c1 | clearance [5]: 91.7 mL/min/kg; Tmax [6]: 0.5 h; bioavailability [8]: 19.5%; half-life [9]: 8.8 h; Activity [10]: Active; Kp [11]: 0.44; Activity [12]: Active; AUC [14]: 694 ng·h/g; AUC [15]: 378 ng·h/g; Tmax [16]: 0.5 h; Kp [17]: 0.82
3.2 nmol/mg/min | 59.4 ng/g | 0.99 | 59.5 ng/g | C#CCNC(=O)COc1cc(C)c(Cc2ccc(O)c(C(C)C)c2)c(C)c1 | –
3.7 nmol/mg/min | 98 ng/g | 0.03 | 2.6 ng/g | Cc1cc(OCC(=O)NC(CO)CO)cc(C)c1Cc1ccc(O)c(C(C)C)c1 | –
10.1 nmol/mg/min | 325.7 ng/g | 0.04 | 12.8 ng/g | Cc1cc(OCC(=O)Nc2cccc(O)c2)cc(C)c1Cc1ccc(O)c(C(C)C)c1 | –
0.8 nmol/mg/min | 4.9 ng/g | 0.94 | 7.4 ng/g | Cc1cc(OCC(=O)NCCc2ccc(O)c(O)c2)cc(C)c1Cc1ccc(O)c(C(C)C)c1 | –
3.5 nmol/mg/min | 64.2 ng/g | 1.7 | 107.1 ng/g | Cc1cc(OCC(=O)NCCF)cc(C)c1Cc1ccc(O)c(C(C)C)c1 | –
3.2 nmol/mg/min | 23.8 ng/g | 2.49 | 58 ng/g | Cc1cc(OCC(=O)NC2CC2)cc(C)c1Cc1ccc(O)c(C(C)C)c1 | –
4.5 nmol/mg/min | 33.7 ng/g | 0.69 | 22.3 ng/g | Cc1cc(OCC(=O)NC(C)CO)cc(C)c1Cc1ccc(O)c(C(C)C)c1 (centres undefined) | –
4.1 nmol/mg/min | 209.7 ng/g | 0.04 | 8.4 ng/g | CONC(=O)COc1cc(C)c(Cc2ccc(O)c(C(C)C)c2)c(C)c1 | –
4.8 nmol/mg/min | 66.8 ng/g | 0.37 | 25.5 ng/g | Cc1cc(OCC(=O)NCCO)cc(C)c1Cc1ccc(O)c(C(C)C)c1 | –
